Source: PubChem BioAssay
A selection: hits, their analogues and other compounds. The true share with any hit is near 0.55%.
OXTR ag – human OXTR agonism; P30559; CHO-OTR cells, Fluo-8 calcium fluorescence; normalized: DMSO 0%, oxytocin 100%; activation, % at 3 µM; actives 0.32% (n = 320,000); AID 2435;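 active = activation above the mean of all tested compounds plus 3 SD, cutoff set per screening run, cut at about 20% in these data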;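 also: peak over basal fluorescence ratio from a 100 s FLIPR kinetic read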
Target sequence (P30559 whole entry, looked up): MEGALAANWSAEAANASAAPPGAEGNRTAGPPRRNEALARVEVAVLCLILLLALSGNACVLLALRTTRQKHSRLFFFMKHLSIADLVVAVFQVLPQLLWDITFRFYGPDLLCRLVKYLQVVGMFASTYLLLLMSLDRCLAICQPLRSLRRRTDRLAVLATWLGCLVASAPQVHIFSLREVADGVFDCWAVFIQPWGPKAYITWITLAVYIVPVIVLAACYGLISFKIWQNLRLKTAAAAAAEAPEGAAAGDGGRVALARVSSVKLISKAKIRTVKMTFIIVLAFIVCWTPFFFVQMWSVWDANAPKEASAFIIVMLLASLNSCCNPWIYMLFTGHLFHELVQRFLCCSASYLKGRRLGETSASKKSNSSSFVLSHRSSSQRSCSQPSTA
OXTR potentiate – human OXTR potentiation; actives 0.061% (n = 320,000); CHO-OTR cells, Fluo-8 calcium fluorescence, potentiator mode; 0% = oxytocin EC15, 100% = EC100; activation, % at 3 µM;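 active = activation above that plate's cutoff, the mean activation of tested compounds plus 3 SD, cut at about 6.6% in these data, passing the limit was not always enough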
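Measured by – Fluo-8 calcium dye fluorescence · Test system – human OTR in CHO cells · Dosing – one concentration, 3.0 µM compound · Controls – EC15 oxytocin alone as 0%, 75 nM oxytocin as 100% · Evaluation – normalized max/min fluorescence ratio, % activation · Timing – 6 min pre-incubation, 100 s read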
TRPML3 ag – activates the human TRPML3 channel; Q8TDD5; HEK293 TRPML3-YFP, Fluo-8 calcium fluorescence; 100% = the carbachol control signal; activation, % at 3 µM; actives 0.29% (n = 220,000); AID 1448;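 active = activation above its plate's cutoff, the mean activation of the plate's test wells plus 3 SD, cut at about 12% in these data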
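Test system – HEK293 line with stable expression of human TRPML3-YFP channel · Control set – carbachol 87 µM final as high control (100%), DMSO as low control (0%) · Signal – Fluo-8 calcium dye fluorescence, ex 470-495, em 515-575 nm · Incubation – 1-h 37 °C dye load, 5-s basal, 120-s post-compound reads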
TRPN1 ag – activates the zebrafish TRPN1 channel. activation, % at 3 µM. actives 0.18% (n = 220,000). AID 1424. HEK293 zebrafish TRPN1-YFP, Fluo-8 calcium fluorescence; 100% = response to 87 µM carbachol;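 active = activation above its plate's cutoff, the mean activation of test wells on that plate plus 3 SD, cut at about 19% in these data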
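Assay system: Zebrafish TRPN1-YFP in HEK293 cells | Incubation: Dye loading 1 h at 37 °C, then 30 min room temperature | Measured by: Kinetic Fluo-8 fluorescence, ex 470-495, em 515-575 nm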
V1R ag counter – counter-screen for oxytocin receptor agonists: human V1a receptor agonists; CHO-V1R cells, Fluo-8 calcium fluorescence, agonist mode; 0% DMSO, 100% 3 nM vasopressin; activation, % at 3 µM; actives 0.25% (n = 320,000);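 active = activation above the mean activation of all tested compounds plus 3 SD, per screening run, cut at about 20% in these data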;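 also: signal is peak over basal fluorescence ratio across a 100 second FLIPR read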
TRPN1 counter – activates zebrafish TRPN1, counter-screen for TRPML3 agonists; shares compounds with TRPML3 ag; actives 10% (n = 310); AID 1525; activation, % at 3 µM; HEK293 zebrafish TRPN1-YFP, Fluo-8 calcium fluorescence; scaled: carbachol wells 100%, DMSO wells 0%;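 active = mean activation over replicates above a set limit taken from the earlier TRPN1 channel primary screen, cut at about 19% in these data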
TRPML3 ag conf – confirmation of human TRPML3 channel agonists; shares compounds with TRPML3 ag; HEK293 TRPML3-YFP, Fluo-8 calcium fluorescence; 100% set by carbachol, 0% by DMSO; activation, % at 3 µM; actives 80% (n = 310);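 active = activation above a set limit derived from the earlier primary screen, cut at about 12% in these data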
Large screens that a line does not name were inactive (follow-up assays come after a bar, where shown).

CCOC(=O)N1CCN(C(=O)CSc2nc3c([nH]c4ccccc43)c(=O)n2CC)CC1	none (no result: TRPML3 ag, TRPN1 ag)
CCN(CC)c1ccc2cc(-c3nnc(-c4ccc(Br)cc4)o3)c(=O)oc2c1	none (no result: OXTR ag, OXTR potentiate, V1R ag counter)
CC1CC(C)(C)N(C(=O)CN2C(=O)c3ccccc3C2=O)c2ccccc21 (centres undefined)	TRPML3 ag 209.6 | TRPN1 counter 97.0 | TRPML3 ag conf 205.1
Cc1cc(C)c(C(=O)c2ccc(C(=O)N(C(C)C)C(C)C)cc2)c(C)c1	TRPML3 ag 18.3 | TRPN1 counter inactive | TRPML3 ag conf 74.0
Brc1ccc(C[n+]2ccccc2)cc1	none (no result: TRPML3 ag, TRPN1 ag)
Cc1ccc(C(=O)CSC2=C(C#N)C(c3ccco3)CC(=O)N2)c(C)c1 (centres undefined)	OXTR ag 51.5, TRPML3 ag 15.8, V1R ag counter 52.8 | TRPN1 counter inactive | TRPML3 ag conf inactive
Cc1ccc(-n2nc3c(Cl)nnc(C)c3c2C)cc1	TRPML3 ag 13 | TRPN1 counter inactive | TRPML3 ag conf inactive
COc1ccc(NC(=O)CN2C(=O)NC3(CCCCC3C)C2=O)cc1OC (centres undefined)	none (no result: TRPML3 ag, TRPN1 ag)
CCc1ccc(S(=O)(=O)Nc2ccc(O)c3c(=O)cc(-c4ccccc4Cl)oc23)cc1	none (no result: TRPML3 ag, TRPN1 ag)
COc1cc(/C=C2/SC(=Nc3ccc(O)cc3)NC2=O)ccc1O	none
COc1ccc(N=C2SCC(=O)N2CCc2ccc(OC)c(OC)c2)cc1	none
COc1ccc(CCN2C(=O)CSC2=Nc2ccc(C(C)C)cc2)cc1OC	TRPML3 ag 13.0 | TRPN1 counter inactive | TRPML3 ag conf 14.4
COc1ccc(S(=O)(=O)N(CC(=O)N2CCOCC2)c2cc(Cl)ccc2OC)cc1OC	TRPML3 ag 45 | TRPN1 counter inactive | TRPML3 ag conf 42
Oc1ccc(C[C@H]2CNCCN2CCC23CC4CC(CC(C4)C2)C3)cc1	none (no result: TRPML3 ag, TRPN1 ag)
O=C1NC[C@@H](c2ccccc2)OC(=O)[C@@H](Cc2ccc(F)cc2)CC/C=C/C[C@@H]1CC(=O)N(CCO)Cc1ccccc1	none (no result: TRPML3 ag, TRPN1 ag)
COc1cc(-c2noc(C)c2-c2ccc3[nH]ccc3c2)cc(OC)c1OC	none (no result: TRPML3 ag, TRPN1 ag)
Cc1ccc(S(=O)(=O)N(CC(=O)N2CCCCC2)c2cccc(C)c2)cc1	TRPML3 ag 126.9 | TRPN1 counter inactive | TRPML3 ag conf 138.5
Cc1ccc(Cl)cc1N1CCN(S(C)(=O)=O)CC1	none
O=c1cc(C(F)(F)F)[nH]c2ccc(OC(F)(F)F)cc12	TRPML3 ag 11.8 | TRPN1 counter 26.4 | TRPML3 ag conf inactive
Cn1cccc1/C=N/n1c(-c2ccco2)n[nH]c1=S	none
COc1ccc(S(=O)(=O)N2CCCCC2)cc1C(C)C	TRPML3 ag 74.2 | TRPN1 counter inactive | TRPML3 ag conf 138.3
CCOc1ccccc1NC(=O)C1CCN(c2ccc(S(=O)(=O)N3CCCC3)cc2)CC1	TRPML3 ag 20 | TRPN1 counter inactive | TRPML3 ag conf 20
O=c1cc(C(F)(F)F)[nH]c2c(C(F)(F)F)cccc12	TRPML3 ag 14.6 | TRPN1 counter 29.0 | TRPML3 ag conf 12.5
CCc1cccc(CN2CCC(CNC(=O)Nc3ccc(Cl)cc3)CC2)c1	none
COc1ccc(/C=C2/SC(=O)NC2=O)cc1	none
Cc1ccc(Cl)cc1N1CCN(S(=O)(=O)N2CCCCC2)CC1	TRPML3 ag 29.5 | TRPN1 counter inactive | TRPML3 ag conf 111.5
O=C(NC(=S)NNC(=O)c1cccs1)c1ccc(Br)o1	TRPML3 ag 11.9 | TRPN1 counter inactive | TRPML3 ag conf 21.6
COc1ccc(S(=O)(=O)N2CCCCCC2)cc1N(C)S(=O)(=O)c1ccccc1	TRPML3 ag 70.0 | TRPN1 counter inactive | TRPML3 ag conf 74.3
COc1ccc(S(=O)(=O)N2CCCC2)c(Cl)c1Cl	TRPML3 ag 11.5 | TRPN1 counter inactive | TRPML3 ag conf inactive
Cc1ccc(S(=O)(=O)Nc2cccc(C(=O)NC3CCN(Cc4ccccc4)CC3)c2)cc1F	none (no result: TRPML3 ag, TRPN1 ag)
CCc1nnc(NC(=O)COc2ccc(N(C)S(=O)(=O)c3ccc(C)cc3)cc2)s1	TRPML3 ag 23.0 (no result: OXTR ag, OXTR potentiate, V1R ag counter) | TRPN1 counter inactive | TRPML3 ag conf 63.1
Cc1ccc(S(=O)(=O)N2CCc3ccccc3C2CN2C(=O)c3ccccc3C2=O)cc1 (centres undefined)	TRPML3 ag 22.5 | TRPN1 counter inactive | TRPML3 ag conf 13.3
COc1ccc(OC)c(S(=O)(=O)N2CCCc3ccccc32)c1	TRPML3 ag 47.6 | TRPN1 counter inactive | TRPML3 ag conf 56.3
CCCOc1cc(C)c(Cl)cc1S(=O)(=O)N(CC)CC	TRPML3 ag 25.9 | TRPN1 counter inactive | TRPML3 ag conf 97.0
Cc1noc(C)c1S(=O)(=O)N(C)C[C@H]1Oc2ccc(NC(=O)NC(C)C)cc2C(=O)N([C@H](C)CO)C[C@@H]1C	none (no result: TRPML3 ag, TRPN1 ag)
CCn1c(=O)cc(OCC(=O)Nc2ccc(OC)c(OC)c2)c2ccccc21	TRPML3 ag 22.8 | TRPN1 counter inactive | TRPML3 ag conf 23.1
O=S(=O)(NC1CCCCC1N1CCN(c2ccccc2F)CC1)c1ccc(Cl)cc1 (centres undefined)	none (no result: TRPML3 ag, TRPN1 ag)
COc1ccc(CCNC(=O)COc2ccc(N(C)S(=O)(=O)c3ccc(Cl)cc3)cc2)cc1	TRPML3 ag 44.3 (no result: OXTR ag, OXTR potentiate, V1R ag counter) | TRPN1 counter inactive | TRPML3 ag conf 40.8
CC(Oc1ccccc1)C(=O)Nc1ccc(NC(=O)c2ccccc2)cc1 (centres undefined)	none (no result: TRPML3 ag, TRPN1 ag)
N#C/C(=N/Nc1ccccc1[N+](=O)[O-])C(N)=S	TRPML3 ag 12 | TRPN1 counter 20 | TRPML3 ag conf inactive
O=S(=O)(NC1CCCCC1N1CCOCC1)c1ccc(Cl)cc1 (centres undefined)	TRPML3 ag 129.1 | TRPN1 counter inactive | TRPML3 ag conf 150.7
CC(C)(C)N(NC(=O)c1ccccc1)C(=O)c1ccc(C(=O)N(NC(=O)c2ccccc2)C(C)(C)C)cc1	none
Cc1cc(S(=O)(=O)Nc2ccc(C(=O)NCC3(N(C)C)CCCCC3)cc2)ccc1F	none (no result: TRPML3 ag, TRPN1 ag)
CN(CC(=O)Nc1ccc(F)cc1)C(=O)c1ccc(OCc2cn3ccccc3n2)cc1	none (no result: TRPML3 ag, TRPN1 ag)
COc1ccc(C2C(C(=O)c3ccco3)=C(O)C(=O)N2c2nnc(C)s2)cc1 (centres undefined)	none
CCOc1cc(/C=C2\SC(=S)N(C(C(=O)O)c3ccccc3)C2=O)ccc1O (centres undefined)	OXTR ag 37.9, TRPML3 ag 13.4, V1R ag counter 32.3 | TRPN1 counter 33.3 | TRPML3 ag conf 15.2
COCCCN1CCN(C2Cc3ccccc3Sc3ccc(Cl)cc32)CC1 (centres undefined)	none
CCCOc1ccc(CNC(=O)c2ccc3c(c2)N(CC)CCS3)cc1	none (no result: TRPML3 ag, TRPN1 ag)
Cc1ccc(S(=O)(=O)c2c(C)cc(C)nc2Oc2cccc(C(F)(F)F)c2)cc1	TRPML3 ag 14 | TRPN1 counter inactive | TRPML3 ag conf 42
